# Results of several laboratories.
# Compare with care: the assays were run in different laboratories.
# Target: Ephrin type-A receptor 7 (EPHA7, Homo sapiens, UniProt Q15375)
Structure (SMILES),observed,mode,technique,concentration,quantity,value
O=C(NCc1ncc(C(F)(F)F)cc1Cl)c1ccc2c(c1)C1(CCS(=O)(=O)CC1)[C@H](C1CC1)N2S(=O)(=O)c1ccc(F)cc1,cell-free assay,,competition with immobilised ligand,1 µM,remaining binding,100%
Cc1ccc(C(=O)Nc2ccc(CN3CCN(C)CC3)c(C(F)(F)F)c2)cc1C#Cc1cnc2cccnn12,cell-free assay,,,23.5 nM,remaining signal,81%
N#CCCc1ccc2c(c1)-c1[nH]c3ccc([N+](=O)[O-])cc3c1CC(=O)N2,cell-free assay,,,0.5 µM,remaining signal,95.3%
CCN(CC)CCNC(=O)c1c(C)[nH]c(/C=C2\C(=O)Nc3ccc(F)cc32)c1C,enzyme activity,inhibitor,,10 µM,inhibition,78%
c1ccc(CNc2nc(N3CCOc4ccccc43)nc3c2CCCC3)cc1,target engagement in cells,inhibitor,chemoproteomics,20 mM,inhibition,12%
COc1cc(Cl)c(C(=O)N[C@@H](CN[C@H]2CC[C@@H](N)CC2)Cc2ccc(C#N)cc2)cc1-c1ccc(CN[C@H](C)c2ccc(C)cc2)o1,enzyme activity,inhibitor,,1 µM,remaining activity,105%
COc1ccc2c(c1)O[C@@H](c1ccc(OC)c(OC)c1)C[C@H]2NC(=O)C1(c2ccc3c(c2)OC(F)(F)O3)CC1,cell-free assay,,competition with immobilised ligand,1 µM,remaining binding,86%
CNC(=O)c1cc(Oc2ccc(NC(=O)Nc3ccc(Cl)c(C(F)(F)F)c3)cc2)ccn1,enzyme activity,inhibitor,,10 µM,inhibition,90%
O=C(NS(=O)(=O)c1ccc(NCC2CCOCC2)c([N+](=O)[O-])c1)c1ccc(N2CCN(Cc3ccc(C(F)(F)F)cc3-c3ccc(Cl)cc3)CC2)cc1Oc1cnc2[nH]ccc2c1,cell-free assay,,competition with immobilised ligand,1 µM,remaining binding,88%
O=C1NC(=O)c2cc(Nc3ccc(F)cc3)c(Nc3ccc(F)cc3)cc21,cell-free assay,,,0.5 µM,remaining signal,84.6%
CCCOc1ccc([C@H]2[C@H](C(=O)O)[C@@H](c3ccc4c(c3)OCO4)CN2CC(=O)Nc2c(CC)cccc2CC)cc1,cell-free assay,,competition with immobilised ligand,1 µM,remaining binding,98%
CCCS(=O)(=O)Nc1ccc(F)c(C(=O)c2c[nH]c3ncc(-c4ccc(Cl)cc4)cc23)c1F,enzyme activity,inhibitor,,1 µM,inhibition,< 10%
Cc1cnc(NC2CCOCC2)nc1-n1cnc(C(=O)NC(CN)c2cc(F)cc(Cl)c2)c1 (stereo not drawn),enzyme activity,inhibitor,radiometric,1 µM,remaining activity,88%
Cc1ccc(Nc2nccc(N(C)c3ccc4c(C)n(C)nc4c3)n2)cc1S(N)(=O)=O,enzyme activity,inhibitor,,0.3 µM,inhibition,1%
CO[C@@H](C)c1c(Nc2ccc([C@@H](N(C)C(=O)C3CCS(=O)(=O)CC3)C(F)(F)F)cc2)cnc2cc(Cl)nn12,cell-free assay,,competition with immobilised ligand,1 µM,remaining binding,87%
Cc1sc(C(=O)NC2COC2)cc1-n1cc(NC(=O)Nc2c(F)cccc2Cl)cn1,enzyme activity,inhibitor,,10 µM,remaining activity,98.6%
CNC(=O)c1cc2c(Oc3ccc(NC(=O)C4(C(=O)Nc5ccc(F)cc5)CC4)cc3)ccnc2cc1OC,enzyme activity,inhibitor,radiometric,1 µM,inhibition,96%
Cc1c(C(=O)O)cc(-c2ccc(C3CCNCC3)cc2)c2ccc(-c3ccc(C(F)(F)F)cc3)cc12,cell-free assay,,competition with immobilised ligand,1 µM,remaining binding,100%
CCCOc1ccc(OC)c(F)c1C(=O)c1ccc(C(=O)N[C@@H]2CNC[C@H]2NC(=O)c2ccc3[nH]ncc3c2)cc1,enzyme activity,inhibitor,,10 µM,remaining activity,29%
CC/C(=N\NC(=O)NCc1cccc(O)c1)c1ccc(O)c(C)c1O,enzyme activity,inhibitor,,0.1 µM,inhibition,-0.5%
CC(C)(C)c1nc2c(s1)c1nc(N)ncc1c1ccc(NS(=O)(=O)c3c(F)cccc3F)c(F)c12,enzyme activity,inhibitor,radiometric,1 µM,remaining activity,96%
